High-throughput results (PubChem BioAssay)
APP 5'UTR act: APP 5'UTR luciferase reporter activation; SH-SY5Y APP 5'UTR luciferase reporter, luminescence; zero percent = DMSO vehicle wells; activation, % at 2 µM; actives 1% (n = 190,000);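 active means activation above a set limit, based on mean plus 3 SD of controls, cut at about 140% in these data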
STAT1 blocker: reduces IFN-gamma driven STAT1 reporter signal; actives 0.35% (n = 200,000); NIH 3T3 STAT1-luciferase reporter, luminescence; inhibition, % at 5.5 µM; AID 920;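 active means inhibition above a set limit, the mean inhibition across all tested compounds plus 3 SD, cut at about 34% in these data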;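 further: 0% = IFN-gamma with DMSO and 100% = IFN-gamma with 300 µM nifuroxazide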
STAT3 inh: inhibitors of IL-6 induced STAT3 signaling; U3A cells, IL-6 STAT3-luciferase reporter, luminescence; host cell line lacks STAT1; inhibition, % at 5.5 µM; actives 0.89% (n = 190,000); AID 862;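 active means inhibition above the mean inhibition across all screened compounds plus 3 SD, cut at about 44% in these data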;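 further: 0% = DMSO only wells and 100% = 100 µM nifuroxazide control wells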
STAT3 activator: activators of IL-6 induced STAT3 signaling; U3A cells, IL-6 STAT3-luciferase reporter, luminescence; 100% = signal with IL-6 EC80 alone; activation (% of control), % at 5.6 µM; actives 0.91% (n = 190,000); AID 871;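 active means activation above the screen-wide mean of compound activation plus 3 SD, cut at about 130% in these data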;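 further: 0% = background luminescence of wells with medium and substrate only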
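Material: STAT3-luciferase reporter U3A cells; Probe or stimulus: IL-6 (33 ng/mL); Incubation: compound pre-incubation 1 h before IL-6, then 6 h stimulation at 37 °C; Technique: luminescence from STAT3-driven luciferase reporter; Evaluation: % activation versus median of IL-6-stimulated wells; Controls: IL-6-only high control.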
NF-kB neuron act: NF-kB expression increase, human neuronal cells; NF-kB reporter expression; hits give high values; fold change at 12.5 µM; actives 1.6% (n = 190,000); AID 1239; in the data active means fold change above about 3.3
STAT1 activator: activators of IFN-gamma induced STAT1 signaling | AID 932 | NIH 3T3 STAT1-luciferase reporter, luminescence; 100% = IFN-gamma alone, no compound | activation (% of control), % at 5.5 µM | actives 2.6% (n = 200,000);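 active means activation above the screen-wide mean activation plus 3 SD, cut at about 130% in these data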;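 further: raw ratio to IFN-gamma control signal so 100% means no change and 0% no light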
* hit, by the source's call; . = not tested or not shown. Only some compounds are listed: those with a hit (about 4.9% of all), similar ones and a draw of the others.

SMILES	APP 5'UTR act	STAT1 blocker	STAT3 inh	STAT3 activator	NF-kB neuron act	STAT1 activator
Cc1ccc(C(O)(C(=O)NNc2ccc3ccccc3n2)c2ccc(C)cc2)cc1	-5.0	-4.9	-10.3	108.4	1.91	104.4
O=C1NCCCC2c3cc(O)c4ccccc4c3OC12N1CCCCC1 (configuration not stated)	-11.3	-6.1	63.4*	46.5	0.56	105.6
C=CCn1c(C)cc(C(=O)Cn2ncc(Cl)c(Cl)c2=O)c1C	-86.7	18.2	4.6	94.4	0.65	83.8
CCOC(=O)c1cc(-c2ccccc2)sc1NC(=O)c1cc(OC)c(OC)c(OC)c1	-8.1	6.2	-3.3	100.6	0.64	94.5
Cc1ccccc1-c1nnc(-c2ccccc2C)o1	21.2	-32.9	1.7	101.7	3.71*	130.4*
O=C(CSCc1ccccc1)Nc1ccc(F)c(F)c1	22.0	-3.5	-1.5	106.3	1.49	103.2
O=C(CSc1nc2nn(-c3ccccc3)c(=O)c-2c2n1CCCCC2)NCCCc1ccccc1	23.2	7.3	-1.0	105.2	0.98	94.7
CC(=O)c1cnn(-c2nc3c(C)cccc3s2)c1C	-0.3	-21.2	-27.0	122.7	3.85*	119.5
CC1=CC(=C2C(=O)c3ccccc3C2=O)C=C(C)N1C	48.3	-38.9	24.4	82.2	2.27	135.4*
COc1cc(/C=C(\C#N)c2nc3ccccc3[nH]2)c([N+](=O)[O-])cc1OCc1ccccc1	33.3	-4.8	-36.1	136.6*	0.43	104.4
CCOC(=O)COc1ccc(S(=O)(=O)NCc2ccco2)cc1	3.9	-10.4	-0.3	103.7	0.97	109.6
CCn1c(N2CCN(CC(=O)c3c(C)n(C)c4ccccc34)CC2)nc2c1c(=O)[nH]c(=O)n2C	-5.0	2.8	12.4	92.8	0.68	97.4
COc1ccc(-n2nc3cc(C)c(NC(C)=O)cc3n2)cc1	123.1	39.0*	76.5*	38.3	2.33	62.6
Cc1noc(C)c1COC(=O)CCCc1c[nH]c2ccccc12	-17.0	13.8	-32.1	133.7*	1.2	87.7
COCCNC(=O)c1cc2sc3ccccc3c2s1	103.8	-40.8	17.8	86.8	2.26	136.8*
O=C(NC(=S)Nc1cccnc1)c1cc2ccccc2o1	-3.3	-34.7	7.7	97.2	1.86	130.7*
CCOC(=O)CCCCC(=O)c1[nH]c(=O)[nH]c1CSc1nc(C)cc(C)n1	16.3	6.0	3.3	100.8	1.22	94.6
O=C(COc1ccc(Cl)cc1)NNC(=O)CSc1nncs1	-0.3	-7.0	-5.6	105.7	0.98	104.0
Cn1c(O)c(N=NC(=O)c2ccco2)c2ccccc21	176.4*	-24.1	20.0	86.2	2.49	121.1
CC(=O)Oc1ccc(NC(=O)CSc2ccccc2)cc1	-0.7	-6.9	-6.6	107.9	4.15*	106.4
CC(=O)c1cnc2cc(-c3ccc(Cl)cc3)nn2c1C	42.1	-40.8	5.5	101.2	3.59*	137.7*
Cc1cc2nc(-c3ccc(SCC(=O)Nc4ccc(S(=O)(=O)NC5CC5)cc4)nc3)[nH]c2cc1C	131.5	-52.5	12.2	91.8	5.93*	146.9*
COc1cccc(C2=NN(C(=O)c3cccs3)C(O)(C(F)(F)F)C2)c1 (configuration not stated)	-3.1	-10.9	0.3	101.1	0.91	109.1
Cc1nn(C)c(C)c1/C=N/NC(=O)c1csc2ccccc12	-9.7	-16.2	-5.4	106.6	1.17	114.4
COc1ccc(C(=O)O/N=C(/c2ccccc2)c2ccncc2)cc1	16.4	-19.3	-7.5	109.3	1.4	116.7
SMILES	APP 5'UTR act	STAT1 blocker	STAT3 inh	STAT3 activator	NF-kB neuron act	STAT1 activator
Cc1ccc(NC(=O)c2nnn(-c3cc(C)cc(C)c3)c2N)cc1	27.4	-31.3	22.8	82.2	1.49	128.7*
C=CCNc1ncnc2c1[nH]c1ccc(C)cc12	179.3*	-42.5	33.5	73.8	4.46*	139.4*
O=[N+]([O-])c1ccc(N=NNc2ccccc2)cc1	58.2	-39.6	6.9	96.1	3.65*	134.9*
Cc1ccc(C2=NN(S(C)(=O)=O)C(c3ccc4nccnc4c3)C2)cc1 (configuration not stated)	17.4	-21.7	-6.0	102.8	1.98	123.0
O=C(CNC(=S)N(Cc1ccccc1)Cc1ccccc1F)NCCc1ccccc1	6.2	7.4	-5.8	106.4	0.74	91.8
COc1ccc(C(=O)Cc2cc(OC)c(OC)cc2[N+](=O)[O-])c(OC)c1	3.6	-11.4	-6.3	109.1	1.03	110.2
Nc1nonc1N/N=C/c1c(O)ccc2ccccc12	-3.4	25.4	26.9	78.6	3.29	75.2
COc1ccc2nc(N=Nc3ccc(N(C)C)cc3)sc2c1	112.6	53.0*	44.5*	66.1	1.52	52.6
Cc1ccc2nc(-c3ccccc3)c(-c3ccccc3)nc2c1	-10.1	-7.5	9.2	95.9	1.12	105.4
COc1cc(CNc2ccc(C)c(C)c2)cc(OC)c1OC	8.8	1.1	2.4	103.5	1.01	99.5
O=C1CN(C(=O)c2cc3ccccc3oc2=O)C(c2ccc(F)cc2)c2cc(Br)ccc2N1 (configuration not stated)	-1.7	0.3	-7.4	106.3	0.77	99.8
Cn1c(NNC(=O)C(c2ccccc2)c2ccccc2)cc(=O)n(C)c1=O	-1.0	4.0	12.9	90.8	1	94.6
CSc1ccc(/C=N/NC(=O)c2ccccc2Cl)cc1	10.4	-35.8	-11.5	115.9	.	133.4*
CCOC(=O)c1ccc(N/C=C/C(=O)c2ccc(OC)cc2)cc1	4.6	2.3	17.1	90.5	1.56	98.0
COc1cccc(CNc2ccc(Br)cn2)c1O	151.6*	-6.6	29.0	76.6	6.26*	106.0
NC(=O)c1c(NC(=O)c2cnccn2)sc2c1CCCC2	94.0	-41.1	8.6	94.6	1.55	134.7*
Cc1cc(C(=O)CSc2nnnn2-c2ccccc2)c(C)n1CC1CCCO1 (configuration not stated)	7.5	-42.9	-0.5	105.2	0.94	139.3*
CC(=O)c1ccc(NC(=O)C(C)OC(=O)c2ccc(NS(=O)(=O)c3ccc(F)c(F)c3)cc2)cc1 (configuration not stated)	-6.3	0.2	21.9	84.4	1.1	99.8
CCOC(=O)c1ccc(NC(=O)Nc2ccccn2)cc1	86.8	-56.6	24.9	86.7	2	150.6*
Cc1nonc1C(=O)N/N=C/c1cc2c(cc1Br)OCO2	2.9	-22.3	-33.2	133.1*	1.54	118.9
